Here are results for 167 variants from the RNAGym collection of RNA variant scans (doi:10.1126/science.aae0568).

Variants at the floor of the assay were thinned out. Where only a bound is given, the exact number is not on record here.

First the molecules themselves.
B1: tRNA (parent)
chain: GUUCCGUUGGCGUAAUGGUAACGCGUCUCCCUCCUAAGGAGAAGACUGCGGGUUCGAGUCCCGUACGGAACG

Variants of B1 are the subject of the data set. Description: yeast fitness relative to wild type (ratio to wild type); higher = fitter; tRNA-Arg(CCU), competitive growth, 37 C, YPD. In outline:
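Changes in genotype frequencies gave Darwinian fitness relative to wild type. Frequencies were read by 100-nucleotide paired-end sequencing of gene amplicons before and after pooled Saccharomyces cerevisiae strains, carrying tRNA-Arg(CCU) gene variants at the native locus, were competed in YPD at 37°C for 24 hours in six replicates. A genotype was kept only with ≥ 100 starting reads, and estimates < 0.5 were set to 0.5.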
Take G41C C60G: the yeast fitness came to 0.695. C29U G58C A65G: the yeast fitness worked out at 0.61. Consider C4A U26G G44C G58A G68C, for which the yeast fitness worked out at 0.558.

As for C11G C46U A65C, the yeast fitness stood at 0.561. Turning to U16C A40U G52A C55A G56C, the yeast fitness is ≤ 0.5.

On to U3G C27G G50C, for which the yeast fitness was ≤ 0.5. Regarding U2G C33G C61A, the yeast fitness is ≤ 0.5. Consider C4U C5G C34U U54A, for which the yeast fitness was ≤ 0.5. For the variant C5G C29G G41C A57U, the yeast fitness is ≤ 0.5. Under A45U C62G A65G stands 0.913. For A14G G25A C30A A70C, the yeast fitness is ≤ 0.5. For the variant U8C G18C C27A C33U A65C A69C, the yeast fitness is ≤ 0.5. As for C24A A43G, the yeast fitness turned out to be 0.597.

A42C C62U A69U: the yeast fitness was 0.689. Regarding C5A G39C C60G C62A, the yeast fitness is ≤ 0.5.

Consider A20C C22U A40U A65G A69C, for which the yeast fitness was ≤ 0.5. As for U8C A45C C66U, the yeast fitness stood at 0.626.

As for A14G G41A A69C, the yeast fitness is ≤ 0.5. A14G C30A: the yeast fitness is 0.861. With G23A C29U C30A A42U U53A, the yeast fitness was ≤ 0.5. Turning to G6C C30G, the yeast fitness stood at 0.592. For U8C A15C U32C C61U A65U C66U, the yeast fitness was ≤ 0.5. With C5G C11A A20C C22G C30U C31G C61A G67A, the yeast fitness was ≤ 0.5.

Regarding A15G U19C, the yeast fitness turned out to be 0.985. With U7G A14C A20G C22U C49G G56C A70G, the yeast fitness was ≤ 0.5. Take A36U A37U C55U: the yeast fitness came to 0.634. Under G12A G51C C62A stands ≤ 0.5; under C34A A36C G67A, ≤ 0.5. On to G6A G9C A21C C30U A45U C55A, for which the yeast fitness amounted to 0.517. Turning to A37C A45U G67C G68A, the yeast fitness was ≤ 0.5.

U3C C11G C24G U54G: the yeast fitness is ≤ 0.5. Under C4A C27U C60G stands ≤ 0.5; under C4G A21G A45U C49U U64C C66U, ≤ 0.5; under C4G U16A, 0.9. Consider C24G C29A G50C A57C, for which the yeast fitness is ≤ 0.5. Under C5G C29U C66U stands 0.57; under U2C C31G G58C G67C, 0.53; under A14U A15G, 0.725. G10C A45U G48C: the yeast fitness worked out at 0.53.

On to C11A C46U A57C C66A, for which the yeast fitness was ≤ 0.5. As for A36U A45U C46A C66U A69U, the yeast fitness was ≤ 0.5. Consider C11A A15C C34A C66A, for which the yeast fitness was ≤ 0.5. Turning to U3A A36U, the yeast fitness stood at 0.681. Under G10C G67A stands 0.673; under U28C C60G, 0.572.

As to C33U A65C G68C, the yeast fitness came to 0.504. For the variant C4G A14U C31U G44A C46U C49U, the yeast fitness was ≤ 0.5.

Consider C11A U19G A36G C49U U54C A69C, for which the yeast fitness was ≤ 0.5. With U8C C33U, the yeast fitness came to 0.728.

Turning to C5A U16A A43G U59A C61A, the yeast fitness is ≤ 0.5.

As for G10C C30A C66U, the yeast fitness was ≤ 0.5. For C30G C31U, the yeast fitness worked out at 0.678. Consider C5U C34A G67A, for which the yeast fitness was ≤ 0.5. Under A20C A57G G63A stands 0.558.

On to C11A G23A C30U C31G, for which the yeast fitness is ≤ 0.5. On to U3C C4G A42G A45U C66U, for which the yeast fitness came to 0.53. Take C22U C62U A65C: the yeast fitness came to 0.691. As to C24A U26A, the yeast fitness came out at 0.57. On to C29G U35A A36C C62A, for which the yeast fitness is ≤ 0.5. For the variant C31U G44C C60U, the yeast fitness was 0.689.

Take A20C C29G A65U: the yeast fitness is 0.51. For G9C G68C, the yeast fitness amounted to 0.777. Consider C22G C24G G50A C66U A69C, for which the yeast fitness is ≤ 0.5. In the case of U8G G41A, the yeast fitness is 0.642. Take A45G A69U: the yeast fitness was 1.01. On to U7C C46U C61A G63U G67A, for which the yeast fitness is ≤ 0.5. With C5G G17C G25A A40C U59A, the yeast fitness was found to be 0.54.

For A14U C34G A37C G50U C62U, the yeast fitness was ≤ 0.5.

Turning to A42G C62U A69C, the yeast fitness amounted to 0.696. Turning to A20U C29U A57G A65G, the yeast fitness was ≤ 0.5. With C49G U53C C60A, the yeast fitness is ≤ 0.5.

With A15G G18U, the yeast fitness came out at 0.75. Take A21U C49A C62G G68U: the yeast fitness was found to be 0.626.

On to C22G C30G G50A A57U A70G, for which the yeast fitness is ≤ 0.5. Under U13C A57U U59A A69G stands 0.561; under C24G C27U A37G, 0.536; under A21C G25C U26G, 0.59.

Take U32G C49G: the yeast fitness was 0.602. Take C5U C31G G41A G52C C60U C62G C66G: the yeast fitness was ≤ 0.5. Consider C27U A43U C55G, for which the yeast fitness came to 0.544.

For G6A A42C A70G, the yeast fitness is ≤ 0.5. Regarding C33G A40C C62G, the yeast fitness is ≤ 0.5. For the variant G18A A45C C49U, the yeast fitness came to 0.667. In the case of U13G C22G, the yeast fitness is 0.809.

As for A20G C60G G68A, the yeast fitness is ≤ 0.5.

U3C C5G C11G C66U: the yeast fitness is ≤ 0.5.

As for G17C C22A C31G C55G A70U, the yeast fitness was 0.527. Consider A45U G56C, for which the yeast fitness is 0.714. In the case of C4A C5U, the yeast fitness was 0.837. Consider A14U G18C A69U, for which the yeast fitness was ≤ 0.5. In the case of C24U A40C G68C, the yeast fitness is 0.502. With U19A A37C, the yeast fitness was found to be 0.778. In the case of C5A U16A C22G C30A, the yeast fitness is ≤ 0.5. As to C27A U28A, the yeast fitness came out at 0.841. As for C5A U26A A42C, the yeast fitness was ≤ 0.5. Regarding A21U U35C G44A G48C C55G A69U, the yeast fitness is ≤ 0.5. Regarding G9C C27G G52C, the yeast fitness is 0.595. Under A43C C61U stands 0.956; under A15C C46U C60U A65C, ≤ 0.5. Under A21C U47A G52C stands 0.662; under A20G G38C A70U, 0.57. Consider C30G A45C C46U, for which the yeast fitness was 0.612. G25A A37U U47G G56C: the yeast fitness was 0.601. As to U3A A15U G48A A57G C61A, the yeast fitness was ≤ 0.5. For C22G A42U G63C, the yeast fitness was ≤ 0.5. Turning to C5U G25A C49A A69U, the yeast fitness is ≤ 0.5. As to U7G A20U C46G, the yeast fitness was determined as 0.562. Take U13A G25C: the yeast fitness worked out at 1.04.

For U16G A21G C31U, the yeast fitness amounted to 0.985.

On to G6A G18C C30G C34A A37C A65U, for which the yeast fitness turned out to be 0.584.

C29A: the yeast fitness was determined as 0.631.

For the variant C4G C22G C24U G41A G67U, the yeast fitness was ≤ 0.5. For the variant A42U A69G, the yeast fitness was 1.11. Consider C30A G56U A65G, for which the yeast fitness was ≤ 0.5. For U32C A45U G67A, the yeast fitness is ≤ 0.5. Under C5U A20U C30U stands ≤ 0.5; under G9A C11G C24G C27A U28C A65U, ≤ 0.5. For U8G A20G G58U A65G G67A, the yeast fitness is ≤ 0.5.

C27U U54G: the yeast fitness is 0.581. Regarding C22A C27A G52C G63A, the yeast fitness is ≤ 0.5. In the case of C11G A15G C22A U26A C55G, the yeast fitness is ≤ 0.5.

For A45C G52A A69C, the yeast fitness came out at 0.568.

Regarding G6C G23C C31G, the yeast fitness was ≤ 0.5. Take C11G G44C C66A: the yeast fitness is 0.614. Regarding G10C A65G, the yeast fitness worked out at 0.719. U26A C66U: the yeast fitness came out at 0.824. For the variant C11A C31A G44C C60A, the yeast fitness is ≤ 0.5. Under U8C A21G A69C stands 0.761; under U13G A21U C22G U35A A65G, ≤ 0.5. A15U C34G A69U: the yeast fitness was ≤ 0.5. As to U2G A20U, the yeast fitness was found to be 0.757. Turning to U2C G12A A36U C62G, the yeast fitness was ≤ 0.5. As for C31G A69C, the yeast fitness was determined as 0.907. As for C5G U26C A43G U47C U64A, the yeast fitness is ≤ 0.5.

On to G18A C46U U59C G68A, for which the yeast fitness is 0.53. Regarding U35C G50C U54A, the yeast fitness is ≤ 0.5. In the case of U2C C11G C22G G56A G63A, the yeast fitness was ≤ 0.5.

As for C4A A21C U54A, the yeast fitness is ≤ 0.5. U7A C22G C30U A37G A70G: the yeast fitness was determined as 0.563. In the case of A14U U54C C62U, the yeast fitness is ≤ 0.5. Turning to A45C C60A, the yeast fitness is 0.62. For the variant G44C A69G, the yeast fitness was 1.04. For U16A C55U U59A A65C, the yeast fitness was ≤ 0.5. Turning to U8A G52A G56C, the yeast fitness came to 0.841. Consider G17A A37C A69C, for which the yeast fitness was found to be 0.648. Turning to C22A C60G, the yeast fitness was 0.57. For the variant C5G A15G C27G U28A U32A A45G C46U G56C C61U, the yeast fitness is 0.736. Turning to A20G U28A, the yeast fitness is 0.807.

In the case of U13A A20G, the yeast fitness stood at 0.888. Under C4G G17A U26C U28C A40G A70C stands ≤ 0.5; under G9C G10C C29G C46A, 0.59. Under A45U C49U U64A stands 0.571; under C33G A65G, 0.734; under A14G U19A C27G G44A C46G C55G C66A, ≤ 0.5. In the case of U28C C29G C30G A36G, the yeast fitness was ≤ 0.5. Under U2G C24G G52C C66U stands 0.807. With U32G G50A, the yeast fitness was 0.714. With U7C C33U C49U U53C, the yeast fitness worked out at 0.539. A14G C24G G44C G58C G68U: the yeast fitness was ≤ 0.5. Under A57G C60A C66G stands 0.558. With C11A A42C G51A, the yeast fitness was 0.73. With G25A C29U, the yeast fitness is 0.997. On to C29G A36U C49U C60U, for which the yeast fitness is ≤ 0.5. For C11U G17C C30A C33G C61U, the yeast fitness came out at 0.581. Take C11U G41A G58A: the yeast fitness came to 0.768.

Regarding C27A A37C C62G, the yeast fitness is ≤ 0.5. As to C11G C27A C31A, the yeast fitness was ≤ 0.5.
